Source: ChEMBL document CHEMBL2407075, “Sulphonamido-quinoxalines: search for anticancer agent” (Eur J Med Chem, 2013)

What was measured:
Format in all cases: functional
NCI-H322M = assay: Growth inhibition of human NCI-H322M cells assessed as cell growth at 10^-8 M after 48 hrs by sulforhodamine B assay; conditions: read-out: Activity
KM12 = assay: Growth inhibition of human KM12 cells assessed as cell growth at 10^-8 M after 48 hrs by sulforhodamine B assay; conditions: KM12, 48 h, read-out: Activity
HOP-92 [1] = assay: Growth inhibition of human HOP92 cells assessed as cell growth at 10^-6 M after 48 hrs by sulforhodamine B assay; conditions: HOP-92, 48 h, read-out: Activity
Summary of the method: (§1)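 Five-dose screen at NCI. Cells in RPMI 1640 with 5% FBS and 2 mM L-glutamine, seeded at 5000–40,000 cells/well and grown 24 h at 37 °C, 5% CO2 before dosing, with time-zero plates TCA-fixed. Drug diluted from DMSO stock to 0.01, 0.1, 1, 10 and 100 µM final, 48 h. Cells fixed with cold TCA (10% final), stained with 0.4% SRB and read at 515 nm. Percent growth from Tz, control and test absorbances; GI50, TGI and LC50 from dose-response curves.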

MCF7 [2] = assay: Growth inhibition of human MCF7 cells assessed as cell growth at 10^-6 M after 48 hrs by sulforhodamine B assay; conditions: MCF7, 48 h, read-out: Activity
[3] = Growth inhibition of human HCC2998 cells assessed as cell growth at 10^-4 M after 48 hrs by sulforhodamine B assay; conditions: HCC 2998, 48 h, read-out: Activity; summary of the method: as §1
OVCAR-4 = assay: Growth inhibition of human OVCAR4 cells assessed as cell growth at 10^-5 M after 48 hrs by sulforhodamine B assay; conditions: OVCAR-4, 48 h, read-out: Activity
[4] = Growth inhibition of human HCC2998 cells assessed as cell growth at 10^-5 M after 48 hrs by sulforhodamine B assay; conditions: HCC 2998, 48 h, read-out: Activity; summary of the method: as §1
UACC-257 = assay: Growth inhibition of human UACC257 cells assessed as cell growth at 10^-7 M after 48 hrs by sulforhodamine B assay; conditions: UACC-257, 48 h, read-out: Activity
[5] = Growth inhibition of human NCI-ADR-RES cells assessed as cell growth at 10^-7 M after 48 hrs by sulforhodamine B assay; conditions: read-out: Activity
HT-29 = assay: Growth inhibition of human HT-29 cells assessed as cell growth at 10^-5 M after 48 hrs by sulforhodamine B assay; conditions: HT-29, 48 h, read-out: Activity; summary of the method: as §1
SF-539 = assay: Growth inhibition of human SF539 cells assessed as cell growth at 10^-8 M after 48 hrs by sulforhodamine B assay; conditions: SF-539, 48 h, read-out: Activity
Malme-3M = assay: Growth inhibition of human MALME-3M cells assessed as cell growth at 10^-7 M after 48 hrs by sulforhodamine B assay; conditions: read-out: Activity
MOLT-4 = assay: Growth inhibition of human MOLT4 cells after 48 hrs by sulforhodamine B assay; conditions: MOLT-4, 48 h; for CC50: read-out: LC50 (the source's name)
Summary of the method: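 Leukemia suspension cells in RPMI 1640 with 5% FBS and 2 mM L-glutamine were plated at 5000–40,000 cells/well and grown 24 h. Five concentrations (0.01–100 µM) were given for 48 h at 37 °C. Settled cells were fixed with 80% TCA (16% final) and SRB-stained, read at 515 nm. GI50 came from dose–response curves against time-zero and control plates.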

M14 = assay: Growth inhibition of human M14 cells assessed as cell growth at 10^-8 M after 48 hrs by sulforhodamine B assay; conditions: M14, 48 h, read-out: Activity
SN12C = assay: Growth inhibition of human SN12C cells assessed as cell growth at 10^-6 M after 48 hrs by sulforhodamine B assay; conditions: read-out: Activity
OVCAR-3 = assay: Growth inhibition of human OVCAR3 cells assessed as cell growth at 10^-5 M after 48 hrs by sulforhodamine B assay; conditions: OVCAR-3, 48 h, read-out: Activity
UACC-62 = assay: Growth inhibition of human UACC62 cells assessed as cell growth at 10^-8 M after 48 hrs by sulforhodamine B assay; conditions: UACC-62, 48 h, read-out: Activity
SNB-75 = assay: Growth inhibition of human SNB75 cells assessed as cell growth at 10^-5 M after 48 hrs by sulforhodamine B assay; conditions: SNB-75, 48 h, read-out: Activity
COLO 205 [6] = assay: Growth inhibition of human COLO205 cells assessed as cell growth at 10^-8 M after 48 hrs by sulforhodamine B assay; conditions: COLO 205, 48 h, read-out: Activity
Summary of the method: (§2)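 Five-dose NCI-60 run (0.01, 0.1, 1, 10 and 100 µM, as 10-fold dilutions from a DMSO stock made at 400× the top final level). Cells were grown in RPMI 1640 with 5% FBS and 2 mM glutamine and plated for 24 h. They were then exposed for 48 h at 37 °C and 5% CO2. TCA fixation was followed by SRB staining with A515 read-out. Percent growth was taken relative to time-zero and control plates.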

T47D = assay: Growth inhibition of human T47D cells assessed as cell growth at 10^-6 M after 48 hrs by sulforhodamine B assay; conditions: read-out: Activity
SF-268 = assay: Growth inhibition of human SF268 cells assessed as cell growth at 10^-6 M after 48 hrs by sulforhodamine B assay; conditions: SF-268, 48 h, read-out: Activity
U-251 = assay: Growth inhibition of human U251 cells assessed as cell growth at 10^-8 M after 48 hrs by sulforhodamine B assay; conditions: U-251, 48 h, read-out: Activity
HOP-92 [7] = assay: Growth inhibition of human HOP92 cells assessed as cell growth at 10^-4 M after 48 hrs by sulforhodamine B assay; conditions: HOP-92, 48 h, read-out: Activity; summary of the method: as §1
MCF7 [8] = assay: Growth inhibition of human MCF7 cells after 48 hrs by sulforhodamine B assay; conditions: MCF7, 48 h; for CC50: read-out: LC50 (the source's name)
Summary of the method: (§3)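 Adherent cells in RPMI 1640 with 5% FBS and 2 mM L-glutamine were plated at 5000–40,000 cells/well and grown 24 h. Five concentrations (0.01–100 µM, DMSO stock) were added for 48 h at 37 °C. Cells were fixed with cold TCA (10% final) and stained with SRB, read at 515 nm. GI50 came from log concentration–growth curves against time-zero and control plates.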

K562 = assay: Growth inhibition of human K562 cells assessed as cell growth at 10^-8 M after 48 hrs by sulforhodamine B assay; conditions: K562, 48 h, read-out: Activity
OVCAR-5 = assay: Growth inhibition of human OVCAR5 cells after 48 hrs by sulforhodamine B assay; conditions: OVCAR-5, 48 h; for CC50: read-out: LC50 (the source's name); summary of the method: as §3
COLO 205 [9] = assay: Growth inhibition of human COLO205 cells assessed as cell growth at 10^-7 M after 48 hrs by sulforhodamine B assay; conditions: COLO 205, 48 h, read-out: Activity; summary of the method: as §2
MDA-MB-231 = assay: Growth inhibition of human MDA-MB-231 cells assessed as cell growth at 10^-5 M after 48 hrs by sulforhodamine B assay; conditions: MDA-MB-231, 48 h, read-out: Activity
SK-MEL-28 = assay: Growth inhibition of human SK-MEL-28 cells after 48 hrs by sulforhodamine B assay; conditions: SK-MEL-28, 48 h; for CC50: read-out: LC50 (the source's name); summary of the method: as §3

SMILES	growth at 0.01 µM (NCI-H322M) [%]	growth at 0.01 µM (KM12) [%]	growth at 1 µM (HOP-92 [1]) [%]	growth at 1 µM (MCF7 [2]) [%]	growth at 100 µM [3] [%]	growth at 10 µM (OVCAR-4) [%]	growth at 10 µM [4] [%]	growth at 0.1 µM (UACC-257) [%]	growth at 0.1 µM [5] [%]	growth at 10 µM (HT-29) [%]	growth at 0.01 µM (SF-539) [%]	growth at 0.1 µM (Malme-3M) [%]	CC50 (MOLT-4) [µM]	growth at 0.01 µM (M14) [%]	growth at 1 µM (SN12C) [%]	growth at 10 µM (OVCAR-3) [%]	growth at 0.01 µM (UACC-62) [%]	growth at 10 µM (SNB-75) [%]	growth at 0.01 µM (COLO 205 [6]) [%]	growth at 1 µM (T47D) [%]	also measured
O=S(=O)(Nc1ccc(Cl)cc1)c1ccc2nc(-c3ccccc3)c(-c3ccccc3)nc2c1	93	103	78	93	85	12	2	99	102	-55	99	99	> 100	95	93	-41	95	12	101	69	growth at 1 µM (SF-268): 93%; growth at 0.01 µM (U-251): 97%; growth at 100 µM (HOP-92 [7]): 32%; CC50 (MCF7 [8]): > 100 µM; growth at 0.01 µM (K562): 98%; TGI (OVCAR-5): > 100 µM; CC50 (OVCAR-5): > 100 µM; growth at 0.1 µM (COLO 205 [9]): 101%; growth at 10 µM (MDA-MB-231): -78%; TGI (SK-MEL-28): > 100 µM; CC50 (SK-MEL-28): > 100 µM
O=S(=O)(Nc1ccccn1)c1ccc2nc(-c3ccccc3)c(-c3ccccc3)nc2c1	96	91	77	87	64	10	-14	103	102	-37	96	107	> 100	96	91	-32	92	3	98	54	GI50 (MOLT-4): 1.89 µM; growth at 1 µM (SF-268): 99%; growth at 0.01 µM (U-251): 99%; growth at 100 µM (HOP-92 [7]): 1%; GI50 (MCF7 [8]): 2.18 µM; CC50 (MCF7 [8]): > 100 µM; growth at 0.01 µM (K562): 105%; TGI (OVCAR-5): > 100 µM; CC50 (OVCAR-5): > 100 µM; growth at 0.1 µM (COLO 205 [9]): 98%; growth at 10 µM (MDA-MB-231): -60%; TGI (SK-MEL-28): > 100 µM; CC50 (SK-MEL-28): > 100 µM
